Results as given in ChEMBL document CHEMBL2021788, “Cytotoxic cardiac glycosides and other compounds from Asclepias syriaca” (J Nat Prod, 2012).

Assays:
[1] = Cytotoxicity against human Hs578Bst cells after 72 hrs by CellTiter-Glo assay; format: cell-based
Outline: (§1)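 Breast lines (normal Hs578Bst; cancer Hs578T, T47D, Sk-Br-3, MCF-7) seeded at 3000 cells/well in 384-well plates, attached overnight. Compound dispensed acoustically at 14 concentrations spanning 0.002−40 μM, 72 h incubation. Viability by CellTiter-Glo luminescence read after 2 min shaking and 15 min stabilization. Triplicate dose−response curves, data normalized to median, IC50 from curve fit.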

T47D = test: Cytotoxicity against human T47D cells after 72 hrs by CellTiter-Glo assay; format: functional, cell-based; outline: as §1
Hs-578T [2] = test: Cytotoxicity against human Hs578T cells at 40 uM after 72 hrs by CellTiter-Glo assay relative to untreated control; format: functional, cell-based
Outline: (§2)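 Hs578T or Hs578Bst cells plated at 3000/well in 384-well format, grown overnight, then exposed to 40 μM (top of a 14-point 0.002−40 μM series) for 72 h. CellTiter-Glo luminescence after 2 min shaking plus 15 min stabilization; viability given as percent of control, n = 3, ± SD.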

[3] = Cytotoxicity against human Hs578Bst cells at 40 uM after 72 hrs by CellTiter-Glo assay relative to untreated control; format: cell-based; outline: as §2
SK-BR-3 = test: Cytotoxicity against human SK-BR-3 cells after 72 hrs by CellTiter-Glo assay; format: functional, cell-based; conditions: SK-BR-3, 72 h; outline: as §1
MCF7 = test: Cytotoxicity against human MCF7 cells after 72 hrs by CellTiter-Glo assay; format: functional, cell-based; conditions: MCF7, 72 h; outline: as §1
Hs-578T [4] = test: Cytotoxicity against human Hs578T cells after 72 hrs by CellTiter-Glo assay; format: functional, cell-based; outline: as §1

SMILES	IC50 [1] [µM]	IC50 (T47D) [µM]	% toxicity (Hs-578T [2]) [%]	% toxicity [3] [%]	IC50 (SK-BR-3) [µM]	IC50 (MCF7) [µM]	IC50 (Hs-578T [4]) [µM]
C[C@]12CC[C@H](O[C@@H]3O[C@H](CO[C@@H]4O[C@H](CO)[C@@H](O)[C@H](O)[C@H]4O)[C@@H](O)[C@H](O)[C@H]3O)C[C@@H]1CC[C@@H]1[C@@H]2CC[C@]2(C)[C@@H](C3=CC(=O)OC3)CC[C@]12O [UZARIN]	0.76	9.5	84	54.7	19.4	11.6	4.58
C[C@@H]1O[C@@H](O[C@H]2C[C@@H](O)[C@]3(CO)[C@H]4[C@H](O)C[C@]5(C)[C@@H](C6=CC(=O)OC6)CC[C@]5(O)[C@@H]4CC[C@]3(O)C2)[C@H](O)[C@H](O)[C@H]1O [OUABAIN]	0.006	0.385	93	55.8	0.403	10.6	0.11
C[C@H]1O[C@@H](O[C@H]2CC[C@@]3(C)[C@@H](CC[C@@H]4[C@@H]3CC[C@]3(C)[C@@H](C5=CC(=O)OC5)CC[C@]43O)C2)[C@H](O)[C@H](O)[C@@H]1O[C@@H]1O[C@H](CO)[C@@H](O)[C@H](O)[C@H]1O	0.043	1.76	91.5	51.7	2.52	5.3	0.593
O=c1c(O[C@@H]2OC[C@@H](O)[C@H](O)[C@H]2O[C@@H]2O[C@H](CO)[C@H](O)[C@H](O)[C@H]2O)c(-c2ccc(O)cc2)oc2cc(O)cc(O)c12	> 40	> 40	32.7	13.9	> 40	> 40	> 40
COc1cccc2c1C(=O)c1c(O)c3c(c(O)c1C2=O)C[C@@](O)(C(=O)CO)C[C@@H]3O[C@H]1C[C@H](N)[C@H](O)[C@H](C)O1 [DOXORUBICIN]	0.18	1.9	98.3	64.3	0.21	1.54	0.546
C[C@]12CC[C@H](O[C@@H]3O[C@H](CO)[C@@H](O)[C@H](O)[C@H]3O)C[C@@H]1CC[C@@H]1[C@@H]2CC[C@]2(C)[C@@H](C3=CC(=O)OC3)CC[C@]12O [DESGLUCOUZARIN]	1.05	11.7	85.5	51.6	18.1	17	6.28
C[C@H]1O[C@@H](O[C@H]2CC[C@@]3(C)[C@@H](CC[C@@H]4[C@@H]3CC[C@]3(C)[C@](O)(C5=CC(=O)OC5)CC[C@]43O)C2)[C@H](O)[C@H](O)[C@@H]1O[C@@H]1O[C@H](CO)[C@@H](O)[C@H](O)[C@H]1O	14.2	> 40	56	38.2	> 40	> 40	> 40
C[C@]12CC[C@H](O)C[C@H]1CC[C@@H]1[C@@H]2CC[C@]2(C)[C@@H](C3=CC(=O)OC3)CC[C@]12O [DIGITOXIGENIN]	0.15	2.53	92.3	49.8	4.42	9.1	1.02
C[C@H]1O[C@@H](O[C@H]2[C@@H](O)C[C@H](O[C@H]3[C@@H](O)C[C@H](O[C@H]4CC[C@@]5(C)[C@H](CC[C@@H]6[C@@H]5C[C@@H](O)[C@]5(C)[C@@H](C7=CC(=O)OC7)CC[C@]65O)C4)O[C@@H]3C)O[C@@H]2C)C[C@H](O)[C@@H]1O [DIGOXIN]	0.04	0.66	93.5	47.7	1.08	4.7	0.251
